In ChEMBL document CHEMBL1144898, “Structure-based design and synthesis of novel potent Na+,K+ -ATPase inhibitors derived from a 5alpha,14alpha-androstane scaffold as positive inotropic compounds” (J Med Chem, 2003):
pIC50: −log10 of the molar value.

What was measured:
Cavia porcellus [1] = experiment: Inotropic activity by slow intravenous infusion in anesthetized guinea pigs(Maximal increase in+dp/dtmax); format: functional
Summary of the method: (§1)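 Anesthetized guinea pigs given compound by slow intravenous infusion; contractility read as +dP/dtmax. Values are the maximal increase in +dP/dtmax, the dose inducing the maximum inotropic effect, and the dose raising +dP/dtmax by 80% taken from dose–response curves.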

Cavia porcellus [2] = experiment: Inotropic activity by slow intravenous infusion in anesthetized guinea pigs (dead/treated ratio = 10/10); format: functional
Cavia porcellus [3] = experiment: Inotropic activity by slow intravenous infusion in anesthetized guinea pigs(Inotropic potency:dose increasing +dp/dtmax by 80%); format: functional; summary of the method: as §1
Cavia porcellus [4] = experiment: Inotropic activity by slow intravenous infusion in anesthetized guinea pigs(Dose inducing maximum positive inotropic effect); format: functional; summary of the method: as §1
[5] = target: Sodium/potassium-transporting ATPase; experiment: Inhibitory activity against Na+/K+ ATPase was determined; format: protein-complex assay, Canis lupus familiaris
[6] = (§2) Inotropic activity by slow intravenous infusion in anesthetized guinea pigs; format: organism-based, Cavia porcellus; settings: guinea pig, in vivo, read-out: LD/ED80
Cavia porcellus [7] = experiment: Inotropic activity by slow intravenous infusion in anesthetized guinea pigs (dead/treated ratio = 7/8); format: functional
Cavia porcellus [8] = experiment: Inotropic activity by slow intravenous infusion in anesthetized guinea pigs (dead/treated ratio = 1/3); format: functional
Cavia porcellus [9] = experiment: as §2; format: organism-based; settings: guinea pig, in vivo
Cavia porcellus [10] = experiment: Inotropic activity by slow intravenous infusion in anesthetized guinea pigs (dead/treated ratio = 1/5); format: functional
[11] = system: Sodium/potassium-transporting ATPase (Canis lupus familiaris); experiment: Inhibition activity against Na+/K+ ATPase (relative potency in comparison to digitoxigenin)
Cavia porcellus [12] = experiment: Inotropic activity by slow intravenous infusion in anesthetized guinea pigs (dead/treated ratio = 3/3); format: functional

| Compound | Increase (Cavia porcellus [1]) [%] | ED80 (Cavia porcellus [3]) [µM/kg] | EDmax (Cavia porcellus [4]) [µM/kg] | pIC50 [5] | further results |
| --- | --- | --- | --- | --- | --- |
| C[C@H]1O[C@@H](O[C@H]2[C@@H](O)C[C@H](O[C@H]3[C@@H](O)C[C@H](O[C@H]4CC[C@@]5(C)[C@H](CC[C@@H]6[C@@H]5C[C@@H](O)[C@]5(C)[C@@H](C7=CC(=O)OC7)CC[C@]65O)C4)O[C@@H]3C)O[C@@H]2C)C[C@H](O)[C@@H]1O [DIGOXIN] | 127 | 0.41 | 0.97 |  | Dead/treated (Cavia porcellus [2]): 10 |
| C[C@]12CCC(=NOCCN)C[C@@H]1[C@H](O)CC1C2CC[C@]2(C)C(O)CC[C@@H]12 (stereo not given in full) |  |  |  | 5.80 |  |
| C[C@]12CCC(=NOCCN)C[C@@H]1C(=O)C[C@@H]1[C@@H]2CC[C@]2(C)C(=O)CC[C@@H]12 [ISTAROXIME] | 190 | 4.84 | 17.9 |  | selectivity ratio [6]: 20.2; Dead/treated (Cavia porcellus [7]): 7 |
| C[C@]12CCC(=NOCCN)C[C@@H]1[C@@H](O)C[C@@H]1[C@@H]2CC[C@]2(C)C(=O)CC[C@@H]12 (stereo in doubt; 22n) | 154 | 14.8 | 111.2 | 5.60 | selectivity ratio [6]: 9.2; Dead/treated (Cavia porcellus [8]): 1 |
| CC(=O)NCCO/N=C1\CC[C@@]2(C)[C@H](C1)C(=O)C[C@@H]1[C@@H]2CC[C@]2(C)C(=O)CC[C@@H]12 |  |  |  | < 5.00 |  |
| C[C@]12CC/C(=N\OCCCN)C[C@@H]1[C@H](O)C[C@@H]1[C@@H]2CC[C@]2(C)C(O)CC[C@@H]12 (stereo not given in full) | 99 | 1.58 | 7.37 | 5.70 | Dead/treated (Cavia porcellus [8]): 1 |
| C[C@]12CC/C(=N/OCCN)C[C@@H]1[C@H](O)CC1C2CC[C@]2(C)C(O)CC[C@@H]12 (stereo not given in full) |  |  |  | 4.92 |  |
| C[C@]12CC/C(=N\OCCCN)C[C@@H]1C(=O)C[C@@H]1[C@@H]2CC[C@]2(C)C(=O)CC[C@@H]12 | 129 | 6.55 | 18.2 | 6.10 | Dead/treated (Cavia porcellus [8]): 1 |
| C[C@]12CC/C(=N\OCCN)C[C@@H]1C(O)C[C@@H]1[C@@H]2CC[C@]2(C)C(O)CC[C@@H]12 (stereo not given in full) |  |  |  | 5.00 |  |
| C[C@]12CCC(=NOCCN)C[C@@H]1[C@@H](O)C[C@@H]1[C@@H]2CC[C@]2(C)C(=O)CC[C@@H]12 (stereo in doubt; 22g) | 207 | 5.3 | 54.6 | 5.92 | LD/ED80 (Cavia porcellus [9]): 17.8; Dead/treated (Cavia porcellus [10]): 1 |
| C[C@]12CC/C(=N/OCCCN)C[C@@H]1[C@H](O)CC1C2CC[C@]2(C)C(O)CC[C@@H]12 (stereo not given in full) |  |  |  | 5.52 |  |
| C[C@]12CC/C(=N\OCCN)C[C@@H]1C(=O)C[C@@H]1[C@@H]2CC[C@]2(C)C(O)CC[C@@H]12 (stereo not given in full) |  |  |  | 6.22 |  |
| C[C@H]1/C(=C/C(=O)OCCN(C)C)CCC2C1C(=O)CC1C(C)(C)[C@@H](O)CC[C@]21C (stereo not given in full) [CASSAINE] |  |  |  | 5.30 | Relative potency [11]: 0.1 |
| C[C@]12CC/C(=N\OCCN)C[C@@H]1[C@H](O)C[C@@H]1[C@@H]2CC[C@]2(C)C(O)CC[C@@H]12 (stereo not given in full) | 158 | 0.97 | 4.13 | 5.70 | selectivity ratio [6]: 9.6; Dead/treated (Cavia porcellus [12]): 3 |
